What was measured:
[1] = melting temperature; fluorescence melt of hairpins on a sequencing array, two-state fit, raised by 9.35 °C to match UV melts; settings: sodium 0.088 M
Method in brief: (§1)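 Two-state fits, bootstrapped, provided melting temperature and folding enthalpy from Cy3 fluorescence normalised to pre-quench Cy3 and to control constructs. Library hairpins with annealed Cy3 and quencher oligos were imaged on a sequenced MiSeq flow cell in 50 mM Na-HEPES pH 8.0, 25 mM NaCl, at 2.5 °C intervals up to 60 °C. Four replicates were combined with inverse-variance weighting. A 9.35 °C upward shift was applied to fitted temperatures to match UV melts.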

[2] = folding enthalpy; higher = less favourable; fluorescence melt of hairpins on a sequencing array, two-state fit; settings: sodium 0.088 M
Method in brief: as §1

GCGTTTGCGAAAGCACGC (((..(((....))))))
Tm [1]: 55.2 °C
folding enthalpy [2]: -22.6 kcal/mol

GCGTTTGGAAACAAGCGC (((.(((....))).)))
Tm [1]: 54.6 °C
folding enthalpy [2]: -45.6 kcal/mol

GCGTTTGGAAACGAACGC (((((.(....).)))))
Tm [1]: 55.7 °C
folding enthalpy [2]: -61.3 kcal/mol

GCGTTTTAACGC ((((....))))
Tm [1]: 57.7 °C
folding enthalpy [2]: -26.5 kcal/mol

GCTAAAGCGAAAGCTAGC (((..(((....))))))
Tm [1]: 47.3 °C
folding enthalpy [2]: -21.4 kcal/mol

GCTAACCCGAAAGGGAGC (((..(((....))))))
Tm [1]: 41.1 °C
folding enthalpy [2]: -15.6 kcal/mol

GCTAACGAAAGTTATAGC ((((((....)))..)))
Tm [1]: 36 °C
folding enthalpy [2]: -24.2 kcal/mol

GCTAACGAAAGTTGTAGC ((((((....)))..)))
Tm [1]: 38.3 °C
folding enthalpy [2]: -20.6 kcal/mol

GCTAACGAAAGTTTGAGC ((((((....)))..)))
Tm [1]: 32.6 °C
folding enthalpy [2]: -15.6 kcal/mol

GCTAACGAAAGTTTTAGC ((((((....)))..)))
Tm [1]: 33.6 °C
folding enthalpy [2]: -17.4 kcal/mol

GCTAACGCGAAAGCGAGC (((..(((....))))))
Tm [1]: 45.2 °C
folding enthalpy [2]: -15.2 kcal/mol

GCTAAGACGAAAGTCAGC (((..(((....))))))
Tm [1]: 44.3 °C
folding enthalpy [2]: -20.4 kcal/mol

GCTAAGCGAAAGCAAAGC (((..((....))..)))
Tm [1]: 40.8 °C
folding enthalpy [2]: -17.5 kcal/mol

GCTAAGCGAAAGCACAGC (((..((....))..)))
Tm [1]: 42.7 °C
folding enthalpy [2]: -21.7 kcal/mol

GCTAAGCGAAAGCAGAGC (((..((....))..)))
Tm [1]: 43.4 °C
folding enthalpy [2]: -23.9 kcal/mol

GCTAAGCGAAAGCATAGC ((((.((....)).))))
Tm [1]: 54.8 °C
folding enthalpy [2]: -27 kcal/mol

GCTAAGCGAAAGCTAAGC (((.(((....))).)))
Tm [1]: 51.5 °C
folding enthalpy [2]: -41.1 kcal/mol

GCTAAGCGAAAGCTATGC ((..(((....)))..))
Tm [1]: 43.5 °C
folding enthalpy [2]: -20.4 kcal/mol

GCTAAGCGAAAGCTCCGC ((..(((....)))..))
Tm [1]: 26.9 °C
folding enthalpy [2]: -10.6 kcal/mol

GCTAAGCGAAAGCTGAGC (((.(((....))).)))
Tm [1]: 56.1 °C
folding enthalpy [2]: -42.3 kcal/mol

GCTAAGTCGAAAGACAGC (((..(((....))))))
Tm [1]: 41.2 °C
folding enthalpy [2]: -20.2 kcal/mol

GCTAATACGAAAGTAAGC (((..(((....))))))
Tm [1]: 29.5 °C
folding enthalpy [2]: -14.1 kcal/mol

GCTAATCCGAAAGGAAGC (((..(((....))))))
Tm [1]: 33.1 °C
folding enthalpy [2]: -16.5 kcal/mol

GCTAATCGAAAGATAAGC (((.(((....))).)))
Tm [1]: 42.8 °C
folding enthalpy [2]: -26.2 kcal/mol

GCTAATCGAAAGATGAGC (((.(((....))).)))
Tm [1]: 47.8 °C
folding enthalpy [2]: -31.4 kcal/mol

GCTACAGGAAACTGTAAC (.(((((....))))).)
Tm [1]: 30.3 °C
folding enthalpy [2]: -12.8 kcal/mol

GCTACAGGAAACTGTAGC (((((((....)))))))
Tm [1]: 63.7 °C
folding enthalpy [2]: -47.9 kcal/mol

GCTACCCCGAAAGGGAGC (((..(((....))))))
Tm [1]: 46.9 °C
folding enthalpy [2]: -22.8 kcal/mol

GCTACCCGAAAGGGAGC (((.(((....))))))
Tm [1]: 55.5 °C
folding enthalpy [2]: -23.1 kcal/mol

GCTACCGAAAGGTACAGC ((((((....)))..)))
Tm [1]: 42.5 °C
folding enthalpy [2]: -13.6 kcal/mol

GCTACCGAAAGGTATAGC ((((((....)))..)))
Tm [1]: 44.4 °C
folding enthalpy [2]: -18.2 kcal/mol

GCTACCGAAAGGTCGAGC ((((((....)))..)))
Tm [1]: 37 °C
folding enthalpy [2]: -16.3 kcal/mol

GCTACCGAAAGGTTAAGC ((((((....)))..)))
Tm [1]: 39.4 °C
folding enthalpy [2]: -19.6 kcal/mol

GCTACCGAAAGGTTCAGC ((((((....)))..)))
Tm [1]: 35.5 °C
folding enthalpy [2]: -16.3 kcal/mol

GCTACCGAAAGGTTTAGC ((((((....)))..)))
Tm [1]: 38.5 °C
folding enthalpy [2]: -17.6 kcal/mol

GCTACCGGAAACGGCAGC (((.(((....))).)))
Tm [1]: 51.8 °C
folding enthalpy [2]: -38.7 kcal/mol

GCTACGCGAAAGCATAGC ((((.((....)).))))
Tm [1]: 53.9 °C
folding enthalpy [2]: -28 kcal/mol

GCTACGCGAAAGCATCGC ((.(.((....)).).))
Tm [1]: 30.7 °C
folding enthalpy [2]: -9.49 kcal/mol

GCTACGCGAAAGCGCCGC ((..(((....)))..))
Tm [1]: 36.8 °C
folding enthalpy [2]: -10.9 kcal/mol

GCTACGCGAAAGCGGCGC ((..(((....)))..))
Tm [1]: 60.5 °C
folding enthalpy [2]: -19.6 kcal/mol

GCTACGCGAAAGCGGTGC ((..(((....)))..))
Tm [1]: 56 °C
folding enthalpy [2]: -16 kcal/mol

GCTACGCGAAAGCTTAGC ((((.((....)).))))
Tm [1]: 55.4 °C
folding enthalpy [2]: -20.8 kcal/mol

GCTACGCGAAAGCTTCGC ((.(.((....)).).))
Tm [1]: 37.6 °C
folding enthalpy [2]: -10.3 kcal/mol

GCTACGGGAAACCATAGC ((((.((....)).))))
Tm [1]: 39.4 °C
folding enthalpy [2]: -31 kcal/mol

GCTACGGGAAACCGCAGC (((.(((....))).)))
Tm [1]: 49.7 °C
folding enthalpy [2]: -41.7 kcal/mol

GCTACGGGAAACCGTAAC (.(((((....))))).)
Tm [1]: 36.1 °C
folding enthalpy [2]: -13.7 kcal/mol

GCTACTCGAAAGAGAGC (((.(((....))))))
Tm [1]: 44.8 °C
folding enthalpy [2]: -25.4 kcal/mol

GCTAGAACGAAAGTTAGC (((..(((....))))))
Tm [1]: 38.3 °C
folding enthalpy [2]: -26.6 kcal/mol

GCTAGAGGAAACTCTAGC (((((((....)))))))
Tm [1]: 58.5 °C
folding enthalpy [2]: -44 kcal/mol

GCTAGATCGAAAGATAGC (((..(((....))))))
Tm [1]: 36.4 °C
folding enthalpy [2]: -19.4 kcal/mol

GCTAGCCGAAAGGCCAGC (((.(((....))).)))
Tm [1]: 54.3 °C
folding enthalpy [2]: -20.8 kcal/mol

GCTAGCGAAAGCTATAGC ((((((....)))..)))
Tm [1]: 46.5 °C
folding enthalpy [2]: -18.5 kcal/mol

GCTAGCGAAAGCTCCAGC ((((((....)))..)))
Tm [1]: 33.1 °C
folding enthalpy [2]: -10.8 kcal/mol

GCTAGCGAAAGCTGAAGC ((((((....)))..)))
Tm [1]: 43.1 °C
folding enthalpy [2]: -15 kcal/mol

GCTAGCGAAAGCTGAGC ((((((....))).)))
Tm [1]: 49.9 °C
folding enthalpy [2]: -28.5 kcal/mol

GCTAGCGAAAGCTGGAGC ((((((....)))..)))
Tm [1]: 43.2 °C
folding enthalpy [2]: -14.1 kcal/mol

GCTAGCGAAAGCTTAAGC ((((((....)))..)))
Tm [1]: 43.2 °C
folding enthalpy [2]: -16.9 kcal/mol

GCTAGCGGAAACGTTAGC ((((.((....)).))))
Tm [1]: 51.3 °C
folding enthalpy [2]: -34.1 kcal/mol

GCTAGGCCGAAAGGCAGC (((..(((....))))))
Tm [1]: 47.8 °C
folding enthalpy [2]: -15.1 kcal/mol

GCTAGGCGAAAGCCTGGC ((.((((....)))).))
Tm [1]: 68.2 °C
folding enthalpy [2]: -21.1 kcal/mol

GCTAGGCGAAAGCGTTGC ((.(.((....)).).))
Tm [1]: 42 °C
folding enthalpy [2]: -21.9 kcal/mol

GCTAGGCGAAAGCTAAGC (((..((....))..)))
Tm [1]: 48.7 °C
folding enthalpy [2]: -18.6 kcal/mol

GCTAGGGGAAACCCTAGC (((((((....)))))))
Tm [1]: 65.9 °C
folding enthalpy [2]: -44.2 kcal/mol

GCTAGTACGAAAGTAAGC (((..(((....))))))
Tm [1]: 28.2 °C
folding enthalpy [2]: -14.7 kcal/mol

GCTATCGAAAGATACAGC ((((((....)))..)))
Tm [1]: 32.6 °C
folding enthalpy [2]: -20.8 kcal/mol

GCTATCGAAAGATAGC ((((((....))))))
Tm [1]: 66.4 °C
folding enthalpy [2]: -39 kcal/mol

GCTATCGAAAGATGAAGC ((((((....)))..)))
Tm [1]: 32.8 °C
folding enthalpy [2]: -16.2 kcal/mol

GCTATGCGAAAGCAAGC (((.(((....))))))
Tm [1]: 51.7 °C
folding enthalpy [2]: -17.5 kcal/mol

GCTATGCGAAAGCACTGC ((..(((....)))..))
Tm [1]: 36.3 °C
folding enthalpy [2]: -15.3 kcal/mol

GCTATGCGAAAGCAGCGC ((..(((....)))..))
Tm [1]: 54.2 °C
folding enthalpy [2]: -18.9 kcal/mol

GCTATGCGAAAGCATGGC ((.((((....)))).))
Tm [1]: 65 °C
folding enthalpy [2]: -32 kcal/mol

GCTATGCGAAAGCCTAGC ((((.((....)).))))
Tm [1]: 52.4 °C
folding enthalpy [2]: -28.8 kcal/mol

GCTATGCGAAAGCGTCGC ((.(.((....)).).))
Tm [1]: 43.2 °C
folding enthalpy [2]: -18.1 kcal/mol

GCTATGCGAAAGCGTGGC ((.(.((....)).).))
Tm [1]: 53.5 °C
folding enthalpy [2]: -26.1 kcal/mol

GCTATGCGAAAGCGTTGC ((.(.((....)).).))
Tm [1]: 48.9 °C
folding enthalpy [2]: -22.9 kcal/mol

GCTATGCGAAAGCTTCGC ((.(.((....)).).))
Tm [1]: 41.5 °C
folding enthalpy [2]: -14.2 kcal/mol

GCTATGGGAAACCACAGC (((.(((....))).)))
Tm [1]: 38.6 °C
folding enthalpy [2]: -23.7 kcal/mol

GCTATTACGAAAGTAAGC (((..(((....))))))
Tm [1]: 30 °C
folding enthalpy [2]: -13.6 kcal/mol

GCTATTCGAAAGAAAGC (((.(((....))))))
Tm [1]: 32.1 °C
folding enthalpy [2]: -20.1 kcal/mol

GCTATTCGAAAGAACAGC (((.(((....))).)))
Tm [1]: 40.4 °C
folding enthalpy [2]: -29.6 kcal/mol

GCTATTGGAAACGATAGC (((((.(....).)))))
Tm [1]: 44.8 °C
folding enthalpy [2]: -32.4 kcal/mol

GCTCAACGAAAGTTTAGC (((.(((....))).)))
Tm [1]: 44.5 °C
folding enthalpy [2]: -28.2 kcal/mol

GCTCAAGGAAACCTGAGC (((((.(....).)))))
Tm [1]: 46.9 °C
folding enthalpy [2]: -35.4 kcal/mol

GCTCACACGAAAGTGAGC (((..(((....))))))
Tm [1]: 60.5 °C
folding enthalpy [2]: -32 kcal/mol

GCTCACGAAAGTGAAAGC ((((((....)))..)))
Tm [1]: 48.9 °C
folding enthalpy [2]: -21 kcal/mol

GCTCACGAAAGTGAAGC ((((((....))).)))
Tm [1]: 56 °C
folding enthalpy [2]: -29 kcal/mol

GCTCACGAAAGTGGGAGC ((((((....)))..)))
Tm [1]: 49.9 °C
folding enthalpy [2]: -20.1 kcal/mol

GCTCACGAAAGTGTAAGC ((((((....)))..)))
Tm [1]: 45.4 °C
folding enthalpy [2]: -19 kcal/mol

GCTCACGAAAGTGTAGC ((((((....))).)))
Tm [1]: 51.5 °C
folding enthalpy [2]: -24.6 kcal/mol

GCTCACGGAAACGCAAGC (((..((....))..)))
Tm [1]: 26.8 °C
folding enthalpy [2]: -8.31 kcal/mol

GCTCAGAAATGAGC (((((....)))))
Tm [1]: 55.4 °C
folding enthalpy [2]: -26.8 kcal/mol

From the array DNA melting data of Ke et al. (doi:10.1101/2024.01.08.574731)
